Results from ChEMBL document CHEMBL3352407, “Griseorhodins D-F, neuroactive intermediates and end products of post-PKS tailoring modification in Griseorhodin biosynthesis” (J Nat Prod, 2014).
Calls of active or inactive are those of the source. No cut-off for these calls is given here.

Experiments:
DRG neuron [1] = test: Increase in Ca2+ uptake in mouse DRG neurons at 10 ug/ml by Fura-2 dye-based fluorescence microscopy in presence of KCl relative to control; assay type: functional
Outline: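 Mouse DRG cells plated in medium with additives and loaded with the Ca2+ dye Fura-2 AM. Compound applied at 10 μg/mL, then 25 mM KCl added. Ca2+ influx compared with control cells in the same well.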

DRG neuron [2] = test: Induction of depolarization of mouse DRG neurons at 10 ug/ml by Fura-2 dye-based fluorescence microscopy; assay type: functional
Outline: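 Dorsal root ganglion cells were taken from mice, plated in medium with additives and loaded with Fura-2 AM. Intracellular Ca2+ was followed as the read-out while compound was applied at 10 μg/mL. This was followed by 25 mM KCl, with responses compared against control cells in the same well.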

How did the Activity (DRG neuron [1]) turn out when `CC(=O)Cc1cc2c(c(O)c1C(=O)O)-c1cc3c(c(O)c1CC2)C(=O)c1c(O)cc(O)cc1[C@H]3[C@H]1c2cc(O)cc(O)c2C(=O)c2c1cc1c(c2O)CCc2cc(CC(C)=O)c(C(=O)O)c(O)c2-1` (stereo in doubt; 1a) was run?
The Activity was “Active”.

What about the Activity (DRG neuron [2]) of the same compound?
The Activity was “inactive”.
